Bioassay records deposited in PubChem BioAssay by several laboratories.
Hits are enriched below; roughly 1.4% of the tested compounds scored in any of these assays.
Calpain2 inh: calpain II (pig) inhibition. purified calpain II, fluorogenic peptide substrate, 30 min. inhibition, % at 16 µM. 220,000 compounds, 0.37% hits;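 active = inhibition above about 50%, limit read from the data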
FXIIa inh: inhibitors of human coagulation factor XIIa; inhibition, % at 5 µM; AID 800; purified FXIIa, Boc-QGR-AMC fluorogenic substrate, 2 h; P00748; 220,000 compounds, 0.3% hits; in the data active = inhibition above about 40%
FXIa inh: inhibitors of human coagulation factor XIa; P03951; purified FXIa, Boc-Glu-Ala-Arg-AMC fluorogenic substrate; inhibition, % at 5 µM; 220,000 compounds, 0.14% hits; AID 798;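 active = inhibition of at least 40%; inactive = inhibition below 40%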;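 note: fluorescence of freed AMC excited at 355 nm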
Target sequence (P03951 19-387 limits assumed): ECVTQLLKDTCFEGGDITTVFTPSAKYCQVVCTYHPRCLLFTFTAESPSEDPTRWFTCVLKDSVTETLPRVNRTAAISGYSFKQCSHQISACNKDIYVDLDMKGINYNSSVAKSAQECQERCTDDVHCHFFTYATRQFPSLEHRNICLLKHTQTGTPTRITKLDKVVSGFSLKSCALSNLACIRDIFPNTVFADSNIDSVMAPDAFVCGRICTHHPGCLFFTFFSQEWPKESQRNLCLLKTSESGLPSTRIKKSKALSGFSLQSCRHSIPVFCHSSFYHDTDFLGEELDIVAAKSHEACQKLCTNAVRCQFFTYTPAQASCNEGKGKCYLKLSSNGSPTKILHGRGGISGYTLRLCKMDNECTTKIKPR
Target sequence (P03951 388-625 limits assumed): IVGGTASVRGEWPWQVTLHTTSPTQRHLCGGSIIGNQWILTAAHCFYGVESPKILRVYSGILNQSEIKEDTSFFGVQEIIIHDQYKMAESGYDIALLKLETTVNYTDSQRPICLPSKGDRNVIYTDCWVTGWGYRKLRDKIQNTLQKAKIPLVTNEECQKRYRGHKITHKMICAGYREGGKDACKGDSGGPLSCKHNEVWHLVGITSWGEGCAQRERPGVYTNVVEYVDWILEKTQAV
KLK5 inh: kallikrein 5 (human) inhibition. Q9Y337. recombinant hK5, fluorogenic AMC substrate cleavage. inhibition, % at 5 µM. 210,000 compounds, 0.59% hits;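 active = inhibition of 40% or more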
thrombin 1536: thrombin (human) inhibition; P00734; alpha-thrombin, Boc-VPR-AMC fluorogenic substrate cleavage; inhibition, % at 5 µM; 220,000 compounds, 0.26% hits; AID 1046;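 active = inhibition at or above 40%; inactive = inhibition below 40%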
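Material: human alpha-thrombin protein; Also added: Boc-VPR-AMC substrate, 15 µM final; Timing: enzyme reaction carried out at room temperature; Signal: fluorescence, ex 355 nm, em 460 nm; Measure: % inhibition of thrombin; Controls: enzyme without compound as high, wells lacking enzyme as low.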
Of the large screens only hits and unclear results are named; the others gave an inactive call.

COc1ccc(OC)c(C(c2nnnn2C2CCCC2)N2CCN(c3ccccc3F)CC2)c1 (stereo unspecified)	Calpain2 inh 51
O=c1[nH]c2ccccc2nc1-c1ccc(Cl)cc1	none
Cc1ccc(C(=O)NCCN2CCNC2=O)cc1	FXIIa inh 47, KLK5 inh 44
CC1=NNC(=O)C1CC(=O)N/N=C/C=C/c1ccccc1 (stereo unspecified)	none
COc1cc(NC(=S)NN2CCN(C)CC2)cc(OC)c1OC	none
O=C(CSC1CC(=O)N(CCc2ccccc2)C1=O)Nc1cccc(Cl)c1 (stereo unspecified)	none
CC1CCN(S(=O)(=O)c2ccc3nc(-c4ccccn4)cc(C(=O)NCCN(C)Cc4ccccc4)c3c2)CC1	FXIIa inh 66
CN(C)CCCNc1ccc(-c2nn(C)c(=O)c3ccccc23)cc1[N+](=O)[O-]	none
O=C(NC(=S)N1CCCc2ccccc21)c1ccco1	none
Cc1ccc(/C=c2\sc3nc(-c4ccccc4Br)nn3c2=O)o1	thrombin 1536 104
COc1ccc(C(=O)n2ccc(C)n2)cc1Br	KLK5 inh 70
CS(=O)(=O)Nc1cccc(C(=O)CC2(O)C(=O)Nc3ccc(Br)cc32)c1 (stereo unspecified)	KLK5 inh 73, thrombin 1536 60
O=C(COC(=O)c1n[nH]c2ccccc12)Nc1cccc(S(=O)(=O)N2CCOCC2)c1	thrombin 1536 65
O=C(NCc1ccccc1)c1onc(CSc2ccccc2)c1C(=O)NCC1CC1	none
O=C1CC(N2CCN(Cc3ccccc3)CC2)C(=O)N1CCc1ccccc1 (stereo unspecified)	none
COc1ccc(-c2nc(N)n(C(=O)c3ccco3)n2)cc1	none
CS(=O)(=O)N1CCN(c2ccccc2F)CC1	none
O=C(c1ccc(-c2ccc([N+](=O)[O-])cc2)o1)N1CCCCC1	thrombin 1536 61
CCc1ccc2c(c1)/C(=N/OC)C(=O)N2	none
Cc1noc(C)c1COc1ccc(C(=O)NCc2ccccn2)cc1	KLK5 inh 41
COC(=O)c1ccc(NC(=S)Nc2ccc(O)cc2)cc1	FXIIa inh 61
CS(=O)(=O)N1CCN(Cc2ccc([N+](=O)[O-])cc2)CC1	KLK5 inh 51
CN(C)S(=O)(=O)c1ccc(NC(=O)COC(=O)C2COc3ccccc3O2)cc1 (stereo unspecified)	none
CCOc1ccccc1NC(=O)CN1C(=O)COc2ccc(Cl)cc21	KLK5 inh 42.5
O=C(CSC1CC(=O)N(CCc2ccccc2)C1=O)Nc1ccc(Br)cc1 (stereo unspecified)	KLK5 inh 42
COc1ccc(C(C(=O)NC(C)(C)C)N(C(=O)CNC(=O)c2cccs2)c2ccc(C)cc2)cc1OC (stereo unspecified)	none
COc1ccc(N=C2S/C(=C\c3ccc(OCC(=O)O)cc3)C(=O)N2CCc2c[nH]c3ccccc23)cc1	Calpain2 inh 82
Cc1cc(C(=O)Nc2ccc(N3CCOCC3)cc2)c2ccccc2n1	FXIIa inh 44
O=C(Nc1nc(-c2cccs2)cs1)c1cccc(S(=O)(=O)N2CCCCC2)c1	none
CC(=O)N(CCS(=O)(=O)c1ccc(Cl)cc1)Cc1cccs1	none
O=C(Oc1ccc(Cl)c2cccnc12)c1ccco1	FXIIa inh 52
CCCCCSc1nnc(-c2cc(Br)ccc2N)c(=O)[nH]1	KLK5 inh 42
COc1cc(C(=O)NCC(=O)OCn2nnc3ccccc3c2=O)cc(OC)c1OC	FXIa inh 40
COc1cccc(Cn2cnc3c(N)c(C)c(C)cc32)c1	none
Cc1ccc2cc(C#N)c(SCC(=O)NNC(=O)Cc3ccccc3)nc2c1	Calpain2 inh 59
CC1Cc2ccccc2N1C(=S)NC(=O)c1ccco1 (stereo unspecified)	Calpain2 inh 52
CC(CC(=O)NC1CCCC1)c1ccccc1 (stereo unspecified)	KLK5 inh 60
Cc1noc(C)c1C(=O)Nc1sc(C)c(-c2ccccc2)c1C#N	none
COc1cccc(NC(=O)Cn2c(CCC(=O)O)ccc2-c2ccc(C)cc2)c1	none (no result: KLK5 inh)
Cc1nc(SCC(=O)NC(=O)NC(C)(C)C)nc(C)c1C	none
Cc1onc(-c2ccc(Cl)cc2Cl)c1-c1csc(N/N=C/c2ccccc2Cl)n1	none
Cc1ccc2c(c1)CCCN2C(=O)c1ccc2c(c1)OCO2	Calpain2 inh 50
Cc1ccccc1C(=O)NC1CCSC1=O (stereo unspecified)	FXIa inh 50
CC[C@H](C)[C@H](NC(N)=O)C(=O)NCCc1ccc(OC)c(OC)c1	none (no result: FXIIa inh)
CNC(=O)c1ccc(N(Cc2ccccc2)S(C)(=O)=O)cc1	FXIIa inh 58.4, KLK5 inh 72.2
Cc1oc2c(O)c(O)ccc2c(=O)c1-c1cnn(-c2ccccc2)c1	none
CC(C)COP(=O)(OCC(C)C)C(Nc1ccccc1)c1ccc2c(c1)OCO2 (stereo unspecified)	Calpain2 inh 51
COc1ccc(C2c3c(-c4ccccc4O)n[nH]c3C(=O)N2Cc2ccco2)cc1OC (stereo unspecified)	none
O=C(NCCc1ccccc1)c1cc(=O)c2ccccc2o1	FXIIa inh 52.0, KLK5 inh 47.0
Cn1c(N2CCCC2)nc2c1c(=O)n(Cc1ccc(F)cc1)c(=O)n2C	none
N#Cc1ccc(OCC(=O)n2cc(C(=O)c3cc(Cl)cc(Cl)c3O)cn2)cc1	none
Cc1sc2nc(N)sc2c1C	KLK5 inh 63
CC(C)CCNC(=O)NC(=O)CSc1nnc(-c2ccccc2F)n1N	KLK5 inh 76
O=C(NCc1cccnc1)C(=O)N/N=C/c1ccccc1[N+](=O)[O-]	none
O=C(O)C(Cc1ccccc1)N1C(=O)/C(=C/c2cccc3ccccc23)SC1=S (stereo unspecified)	Calpain2 inh 56
O=C(Nc1cc([N+](=O)[O-])ccc1N1CCOCC1)c1ccco1	FXIa inh 43
Cc1ccc(-c2[nH]nc3c2C(c2ccsc2)C(C#N)=C(N)O3)cc1 (stereo unspecified)	none
CC(=O)c1ccc(N2CCN(C(=O)c3ccc(Cn4c(=S)[nH]c5ccc(N6CCOCC6)cc5c4=O)cc3)CC2)cc1	none
Cc1cccc(OCC(=O)O/N=C(\N)c2ccc(Br)cc2)c1	none
CC/C=C/C(=O)N1CC2(CC(c3cccc(NC(=O)CCCCC)c3)=NO2)C[C@H]1C(N)=O (stereo partly specified)	FXIa inh 42
C/C=C\C(=O)Nc1cccc(C2=NOC3(C2)C[C@H](C(N)=O)N(C(=O)[C@H]2CCC(=O)N2)C3)c1 (stereo partly specified)	none
COc1ccc(C2=NO[C@@H]3[C@@H]4C[C@@H]([C@H]5C(=O)N(C)C(=O)[C@@H]45)[C@H]23)c(OC)c1	none
CC(C)(C)c1nc(SCC(=O)c2ccccc2)c2ccccc2n1	Calpain2 inh 52
CCOC(=O)C(=CN(CCc1ccccc1)CC(=O)OC)C(=O)OCC	none
COc1ccccc1NC(=O)c1sc2ncn(Cc3cccc(C)c3)c(=O)c2c1C	KLK5 inh 43.6, thrombin 1536 100.2
O=C(NCCc1ccc(F)cc1)c1cc(=O)c2ccccc2o1	none
Cc1[nH]c(=O)[nH]c(=O)c1/C=N/NC(=O)[C@H](C)N	KLK5 inh 52
